# Measurements pooled from the literature.
# Each line is one published result; the experiments were not run side by side.
# Target: Serine/threonine-protein kinase SIK3 (SIK3, Homo sapiens, UniProt Q9Y2K2)
SMILES,assay,setting,measurement,value
CN(C(=O)c1ccccc1)c1cc(N(C)c2ccc3c(c2)CCc2ccc(C(=O)NCCN4CCOCC4)cc2C3=O)ccc1F,"cell-free assay, competition with immobilised ligand",1 µM,remaining binding,74%
Cc1ccc(C(=O)Nc2ccc(CN3CCN(C)CC3)c(C(F)(F)F)c2)cc1C#Cc1cnc2cccnn12,"enzyme activity, inhibitor",23.5 nM,remaining activity,87%
Cc1sc(C(=O)NC2COC2)cc1-n1cc(NC(=O)Nc2c(F)cccc2Cl)cn1,"enzyme activity, inhibitor",10 µM,remaining activity,86.9%
O=S(=O)(NC1CCC(c2cc(F)ccc2F)(S(=O)(=O)c2ccc(Cl)cc2)CC1)C(F)(F)F (stereo not drawn),"cell-free assay, competition with immobilised ligand",1 µM,remaining binding,100%
COc1cc(Nc2cnc(C#N)c(O[C@H](C)CN(C)C)n2)ncc1-c1cnn(C)c1,"enzyme activity, inhibitor, radiometric",1 µM,remaining activity,89%
CC(C)(C)c1nc2c(s1)c1nc(N)ncc1c1ccc(NS(=O)(=O)c3c(F)cccc3F)c(F)c12,"enzyme activity, inhibitor, radiometric",1 µM,remaining activity,98%
COc1cc(Cl)c(C(=O)N[C@@H](CN[C@H]2CC[C@@H](N)CC2)Cc2ccc(C#N)cc2)cc1-c1ccc(CN[C@H](C)c2ccc(C)cc2)o1,"enzyme activity, inhibitor",1 µM,remaining activity,102%
COc1cc(/C=C/C(=O)CC(=O)/C=C/c2ccc(O)c(OC)c2)ccc1O,"enzyme activity, inhibitor",1 µM,activity vs control,91%
Nc1ncnc2occ(-c3ccc(NC(=O)Nc4cc(C(F)(F)F)ccc4F)cc3)c12,"cell-free assay, inhibitor",20 µM,remaining signal,76%
FC(F)(F)Oc1cccc(-c2cnc3ccc(-c4ccncc4)nn23)c1,"enzyme activity, inhibitor, radiometric",5 µM,activity vs control,102%
O=C(Nc1cnn(-c2csc(C(=O)NC3COC3)c2)c1)Nc1c(F)cccc1Cl,"enzyme activity, inhibitor",5 µM,remaining activity,94.5%
CC(C)(C)c1nc(-c2cccc(NS(=O)(=O)c3c(F)cccc3F)c2F)c(-c2ccnc(N)n2)s1,"enzyme activity, inhibitor, radiometric",1 µM,remaining activity,60%
